Experimental data reported in ChEMBL document CHEMBL1154719, “Click chemistry: studies on the synthesis of novel fluorous tagged triazol-4-yl substituted quinazoline derivatives and their biological evaluation--theoretical and experimental validation” (2010).
Values after ≈ are worked out from the molar mass of the structure shown.

Columns and labels:
Assay type in all cases: functional
Bacillus subtilis = assay: Antibacterial activity against Bacillus subtilis MTCC 441 by broth dilution method
Outline: (§1)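 MIC by broth dilution in nutrient broth. Test bacteria were kept on nutrient agar slants and subcultured in Petri dishes before testing.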

Staphylococcus aureus = assay: Antibacterial activity against Staphylococcus aureus MTCC 96 by broth dilution method; outline: as §1
[1] = tested on: Staphylococcus epidermidis; assay: Antibacterial activity against Staphylococcus epidermidis MTCC 435 by broth dilution method; outline: as §1
Escherichia coli = assay: Antibacterial activity against Escherichia coli MTCC 443 by broth dilution method; outline: as §1
Pseudomonas aeruginosa = assay: Antibacterial activity against Pseudomonas aeruginosa MTCC 741 by broth dilution method; outline: as §1
Candida albicans [2] = assay: Antifungal activity against Candida albicans MTCC 227 at 30 ug/ml after 48 hrs by agar cup diffusion method; settings: MTCC 227, 48 h, read-out: DIZ
Outline: (§2)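 Agar cup diffusion on autoclaved potato dextrose agar plates. Each plate was spread with 0.5 ml of a week-old culture, and test solutions at 30 and 100 per ml were added to cups. Plates were held at 28 °C for 48 h, and inhibition zone diameters were read in mm. Acetone served as the solvent control and amphotericin-B as the reference.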

Candida albicans [3] = assay: Antifungal activity against Candida albicans MTCC 227 at 100 ug/ml after 48 hrs by agar cup diffusion method; settings: MTCC 227, 48 h, read-out: DIZ; outline: as §2
Rhizopus arrhizus [4] = assay: Antifungal activity against Rhizopus oryzae MTCC 262 at 100 ug/ml after 48 hrs by agar cup diffusion method; settings: MTCC 262, 48 h, read-out: DIZ; outline: as §2
Saccharomyces cerevisiae [5] = assay: Antifungal activity against Saccharomyces cerevisiae MTCC 36 at 100 ug/ml after 48 hrs by agar cup diffusion method; settings: MTCC 36, 48 h, read-out: DIZ; outline: as §2
Aspergillus niger [6] = assay: Antifungal activity against Aspergillus niger MTCC 1344 at 30 ug/ml after 48 hrs by agar cup diffusion method; settings: MTCC 1344, 48 h, read-out: DIZ; outline: as §2
Aspergillus niger [7] = assay: Antifungal activity against Aspergillus niger MTCC 1344 at 100 ug/ml after 48 hrs by agar cup diffusion method; settings: MTCC 1344, 48 h, read-out: DIZ; outline: as §2
Aspergillus flavus [8] = assay: Antifungal activity against Aspergillus flavus MTCC 277 at 100 ug/ml after 48 hrs by agar cup diffusion method; settings: MTCC 277, 48 h, read-out: DIZ; outline: as §2
Diutina rugosa [9] = assay: Antifungal activity against Candida rugosa NCIM 3462 at 100 ug/ml after 48 hrs by agar cup diffusion method; settings: NCIM 3462, 48 h, read-out: DIZ; outline: as §2
Saccharomyces cerevisiae [10] = assay: Antifungal activity against Saccharomyces cerevisiae MTCC 36 at 30 ug/ml after 48 hrs by agar cup diffusion method; settings: MTCC 36, 48 h, read-out: DIZ; outline: as §2
Aspergillus flavus [11] = assay: Antifungal activity against Aspergillus flavus MTCC 277 at 30 ug/ml after 48 hrs by agar cup diffusion method; settings: MTCC 277, 48 h, read-out: DIZ; outline: as §2
Rhizopus arrhizus [12] = assay: Antifungal activity against Rhizopus oryzae MTCC 262 at 30 ug/ml after 48 hrs by agar cup diffusion method; settings: MTCC 262, 48 h, read-out: DIZ; outline: as §2
Diutina rugosa [13] = assay: Antifungal activity against Candida rugosa NCIM 3462 at 30 ug/ml after 48 hrs by agar cup diffusion method; settings: NCIM 3462, 48 h, read-out: DIZ; outline: as §2
Candida albicans [14] = assay: Antifungal activity against Candida albicans MTCC 227 at 50 ug/ml after 48 hrs by agar cup diffusion method; settings: MTCC 227, 48 h, read-out: DIZ
Outline: (§3)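 Amphotericin-B reference at 50 per ml in the agar cup assay on potato dextrose agar. Plates were spread with 0.5 ml of a week-old fungal culture, incubated at 28 °C for 48 h, and inhibition zone diameter was read in mm. Acetone served as the negative control.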

Saccharomyces cerevisiae [15] = assay: Antifungal activity against Saccharomyces cerevisiae MTCC 36 at 50 ug/ml after 48 hrs by agar cup diffusion method; settings: MTCC 36, 48 h, read-out: DIZ; outline: as §3
Rhizopus arrhizus [16] = assay: Antifungal activity against Rhizopus oryzae MTCC 262 at 50 ug/ml after 48 hrs by agar cup diffusion method; settings: MTCC 262, 48 h, read-out: DIZ; outline: as §3
Aspergillus flavus [17] = assay: Antifungal activity against Aspergillus flavus MTCC 277 at 50 ug/ml after 48 hrs by agar cup diffusion method; settings: MTCC 277, 48 h, read-out: DIZ; outline: as §3
Aspergillus niger [18] = assay: Antifungal activity against Aspergillus niger MTCC 1344 at 50 ug/ml after 48 hrs by agar cup diffusion method; settings: MTCC 1344, 48 h, read-out: DIZ
Outline: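 Agar cup diffusion on potato dextrose agar plates. 0.5 ml of a week-old A. niger culture spread over the solidified agar, then test solutions added to cups. Acetone served as negative control and amphotericin-B as positive control. Plates kept at 28 °C for 48 h. Read-out was inhibition zone diameter in mm.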

Diutina rugosa [19] = assay: Antifungal activity against Candida rugosa NCIM 3462 at 50 ug/ml after 48 hrs by agar cup diffusion method; settings: NCIM 3462, 48 h, read-out: DIZ; outline: as §3

SMILES	MIC (Bacillus subtilis) [µg/mL]	MIC (Staphylococcus aureus) [µg/mL]	MIC [1] [µg/mL]	MIC (Escherichia coli) [µg/mL]	MIC (Pseudomonas aeruginosa) [µg/mL]	zone of inhibition at 30 µg/mL (Candida albicans [2]) [mm]	zone of inhibition at 100 µg/mL (Candida albicans [3]) [mm]	zone of inhibition at 100 µg/mL (Rhizopus arrhizus [4]) [mm]	zone of inhibition at 100 µg/mL (Saccharomyces cerevisiae [5]) [mm]	zone of inhibition at 30 µg/mL (Aspergillus niger [6]) [mm]	zone of inhibition at 100 µg/mL (Aspergillus niger [7]) [mm]	zone of inhibition at 100 µg/mL (Aspergillus flavus [8]) [mm]	zone of inhibition at 100 µg/mL (Diutina rugosa [9]) [mm]	zone of inhibition at 30 µg/mL (Saccharomyces cerevisiae [10]) [mm]	zone of inhibition at 30 µg/mL (Aspergillus flavus [11]) [mm]	other results
FC(F)(F)c1nc(OCc2cn(CCC(F)(F)C(F)(F)C(F)(F)C(F)(F)C(F)(F)C(F)(F)F)nn2)c2ccccc2n1	18.8 (≈ 29.2 µM)	9.38 (≈ 14.6 µM)	9.38 (≈ 14.6 µM)	75 (≈ 117 µM)	37.5 (≈ 58.5 µM)	8	12	9	9	8	12	9	9	–	–	–
O=c1c2ccccc2nc(-c2ccccc2)n1Cc1cn(CCC(F)(F)C(F)(F)C(F)(F)C(F)(F)C(F)(F)C(F)(F)F)nn1	150 (≈ 231 µM)	150 (≈ 231 µM)	150 (≈ 231 µM)	75 (≈ 115 µM)	37.5 (≈ 57.7 µM)	9	12	10	12	9	12	12	10	8	8	–
O=c1c2ccccc2nc(-c2c(F)cccc2F)n1Cc1cn(CCC(F)(F)C(F)(F)C(F)(F)C(F)(F)C(F)(F)C(F)(F)C(F)(F)C(F)(F)F)nn1	150 (≈ 191 µM)	150 (≈ 191 µM)	150 (≈ 191 µM)	75 (≈ 95.5 µM)	75 (≈ 95.5 µM)	7	10	9	9	7	10	9	9	–	–	–
O=c1c2ccccc2nc(C(F)(F)F)n1Cc1cn(CCC(F)(F)C(F)(F)C(F)(F)C(F)(F)C(F)(F)C(F)(F)F)nn1	150 (≈ 234 µM)	150 (≈ 234 µM)	150 (≈ 234 µM)	75 (≈ 117 µM)	75 (≈ 117 µM)	–	9	13	12	–	9	12	13	9	9	zone of inhibition at 30 µg/mL (Rhizopus arrhizus [12]): 8 mm; zone of inhibition at 30 µg/mL (Diutina rugosa [13]): 8 mm
FC(F)(F)C(F)(F)C(F)(F)C(F)(F)C(F)(F)C(F)(F)C(F)(F)C(F)(F)CCn1cc(COc2nc(-c3ccccc3)nc3ccccc23)nn1	150 (≈ 200 µM)	150 (≈ 200 µM)	150 (≈ 200 µM)	150 (≈ 200 µM)	75 (≈ 100 µM)	7	10	10	10	7	10	10	10	7	7	–
FC(F)(F)C(F)(F)C(F)(F)C(F)(F)C(F)(F)C(F)(F)C(F)(F)C(F)(F)CCn1nncc1COc1nc(-c2ccccc2)nc2ccccc12	37.5 (≈ 50 µM)	9.38 (≈ 12.5 µM)	9.38 (≈ 12.5 µM)	75 (≈ 100 µM)	37.5 (≈ 50 µM)	8	12	12	9	8	12	9	12	–	–	–
O=c1c2ccccc2nc(-c2ccccc2)n1Cc1cn(CCC(F)(F)C(F)(F)C(F)(F)C(F)(F)C(F)(F)C(F)(F)C(F)(F)C(F)(F)F)nn1	150 (≈ 200 µM)	75 (≈ 100 µM)	75 (≈ 100 µM)	15 (≈ 20 µM)	75 (≈ 100 µM)	–	9	10	9	–	9	9	10	–	–	–
C#CCn1c(-c2ccccc2)nc2ccccc2c1=O	37.5 (≈ 144 µM)	37.5 (≈ 144 µM)	37.5 (≈ 144 µM)	75 (≈ 288 µM)	37.5 (≈ 144 µM)	7	10	12	12	7	10	12	12	9	9	zone of inhibition at 30 µg/mL (Rhizopus arrhizus [12]): 8 mm; zone of inhibition at 30 µg/mL (Diutina rugosa [13]): 8 mm
C[C@@H]1[C@H](O)[C@@H](C)/C=C/C=C/C=C/C=C/C=C/C=C/C=C/[C@H](O[C@@H]2O[C@H](C)[C@@H](O)[C@H](N)[C@@H]2O)C[C@@H]2O[C@](O)(C[C@@H](O)C[C@@H](O)[C@H](O)CC[C@@H](O)C[C@@H](O)CC(=O)O[C@H]1C)C[C@H](O)[C@H]2C(=O)O [AMPHOTERICIN B]	–	–	–	–	–	–	–	–	–	–	–	–	–	–	–	zone of inhibition at 50 µg/mL (Candida albicans [14]): 23.5 mm; zone of inhibition at 50 µg/mL (Saccharomyces cerevisiae [15]): 22 mm; zone of inhibition at 50 µg/mL (Rhizopus arrhizus [16]): 24 mm; zone of inhibition at 50 µg/mL (Aspergillus flavus [17]): 25 mm; zone of inhibition at 50 µg/mL (Aspergillus niger [18]): 25 mm; zone of inhibition at 50 µg/mL (Diutina rugosa [19]): 22 mm
